Values after ≈ are worked out from the molar mass of the structure shown.
Experiments:
Assay type in all cases: functional
[1] = tested on: Mycobacterium tuberculosis; test: Antibacterial activity against Mycobacterium tuberculosis H37Rv after 5 days by microplate Alamar Blue assay; details: 120 h
Method in brief: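 M. tuberculosis H37Rv grown in 7H9; final inoculum 2 × 10^6 cfu/mL. Samples from 20 mg/mL DMSO stocks, 2-fold diluted in 7H9 without Tween 80, tested in triplicate at 37 °C. From day 5, Alamar Blue plus 5% Tween 80 went to a control well; whole plate dosed once bacteria-only well turned pink. Read visually 24 h later; MIC = lowest concentration preventing colour change.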

Pseudomonas aeruginosa = test: Antibacterial activity against Pseudomonas aeruginosa 11 after 24 hrs by microdilution test; details: Pseudomonas aeruginosa, 11, 24 h
Method in brief: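 CLSI broth microdilution; P. aeruginosa 11 grown in Mueller-Hinton broth, final inoculum 10^6 cells/mL. Samples from 20 mg/mL DMSO stocks, serially diluted, run in triplicate; sansanmycin A as positive control. Incubated 37 °C for 24 h, growth read by eye; MIC = lowest concentration completely inhibiting growth.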

[2] = tested on: Mycobacterium tuberculosis; test: Ratio of sansanmycin A MIC to compound MIC for Mycobacterium tuberculosis H37Rv after 5 days by microplate Alamar Blue assay

Compound `C[C@@H]([C@H](NC(=O)[C@H](CC[S+](C)[O-])NC(=O)N[C@@H](Cc1c[nH]c2ccccc12)C(=O)O)C(=O)N/C=C1/C[C@@H](O)[C@H](n2ccc(=O)[nH]c2=O)O1)N(C)C(=O)[C@@H](N)Cc1cccc(O)c1` (stereo partly drawn) has an MIC [1] greater than 32 mg/L and an MIC (Pseudomonas aeruginosa) of 16 mg/L (≈ 18.2 µM).
For `CSCC[C@H](NC(=O)N[C@@H](Cc1c[nH]c2ccccc12)C(=O)O)C(=O)N[C@H](C(=O)N/C=C1/C[C@@H](O)[C@H](n2ccc(=O)[nH]c2=O)O1)[C@H](C)N(C)C(=O)C1Cc2cccc(O)c2CN1` (stereo partly drawn), the MIC [1] was greater than 32 mg/L and the MIC (Pseudomonas aeruginosa) was greater than 64 mg/L.
Work on `CSCC[C@H](NC(=O)N[C@@H](Cc1c[nH]c2ccccc12)C(=O)O)C(=O)N[C@H](C(=O)N/C=C1/C[C@@H](O)[C@H](n2ccc(=O)[nH]c2=O)O1)[C@H](C)N(C)C(=O)C1Cc2cc(O)ccc2CN1` (stereo partly drawn) yielded an MIC [1] of 8 mg/L (≈ 9.13 µM) and an MIC (Pseudomonas aeruginosa) greater than 64 mg/L.
Work on `C[C@@H]([C@H](NC(=O)[C@H](Cc1ccccc1)NC(=O)N[C@@H](Cc1c[nH]c2ccccc12)C(=O)O)C(=O)N/C=C1/C[C@@H](O)[C@H](n2ccc(=O)[nH]c2=O)O1)N(C)C(=O)C1Cc2cccc(O)c2CN1` (stereo partly drawn) yielded an MIC [1] of 16 mg/L (≈ 17.9 µM) and an MIC (Pseudomonas aeruginosa) of 32 mg/L (≈ 35.9 µM).
For `C[C@@H]([C@H](NC(=O)[C@H](Cc1ccccc1)NC(=O)N[C@@H](Cc1c[nH]c2ccccc12)C(=O)O)C(=O)N/C=C1/C[C@@H](O)[C@H](n2ccc(=O)[nH]c2=O)O1)N(C)C(=O)C1Cc2cc(O)ccc2CN1` (stereo partly drawn), the MIC [1] was 2 mg/L (≈ 2.24 µM), the MIC (Pseudomonas aeruginosa) was 8 mg/L (≈ 8.97 µM) and the Ratio [2] was 8.
In the case of `CSCC[C@H](NC(=O)N[C@@H](Cc1ccc(O)cc1)C(=O)O)C(=O)N[C@H](C(=O)N/C=C1/C[C@@H](O)[C@H](n2ccc(=O)[nH]c2=O)O1)[C@H](C)N(C)C(=O)C1Cc2cccc(O)c2CN1` (stereo partly drawn), the MIC [1] is reported as greater than 32 mg/L and the MIC (Pseudomonas aeruginosa) is reported as greater than 64 mg/L.
In the case of `CSCC[C@H](NC(=O)N[C@@H](Cc1ccc(O)cc1)C(=O)O)C(=O)N[C@H](C(=O)N/C=C1/C[C@@H](O)[C@H](n2ccc(=O)[nH]c2=O)O1)[C@H](C)N(C)C(=O)C1Cc2cc(O)ccc2CN1` (stereo partly drawn), the MIC [1] is reported as 16 mg/L (≈ 18.8 µM) and the MIC (Pseudomonas aeruginosa) is reported as greater than 64 mg/L.
Compound `C[C@@H]([C@H](NC(=O)[C@H](Cc1ccccc1)NC(=O)N[C@@H](Cc1c[nH]c2ccccc12)C(=O)O)C(=O)N/C=C1/C[C@@H](O)[C@H](n2ccc(=O)[nH]c2=O)O1)N(C)C(=O)[C@@H](N)Cc1cccc(O)c1` has an MIC [1] of 8 mg/L (≈ 9.09 µM) and an MIC (Pseudomonas aeruginosa) of 32 mg/L (≈ 36.4 µM).
For `CSCC[C@H](NC(=O)N[C@@H](Cc1ccc(O)cc1)C(=O)O)C(=O)N[C@H](C(=O)N/C=C1/C[C@@H](O)[C@H](n2ccc(=O)[nH]c2=O)O1)[C@H](C)N(C)C(=O)[C@@H](N)Cc1cccc(O)c1`, the MIC [1] was 8 mg/L (≈ 9.51 µM) and the MIC (Pseudomonas aeruginosa) was 8 mg/L (≈ 9.51 µM).
`NNC(=O)c1ccncc1` [ISONIAZID] gave an MIC [1] of 0.05 mg/L (≈ 0.365 µM).
`CO[C@H]1/C=C/O[C@@]2(C)Oc3c(C)c(O)c4c(O)c(c(/C=N/N5CCN(C)CC5)c(O)c4c3C2=O)NC(=O)/C(C)=C\C=C\[C@H](C)[C@H](O)[C@@H](C)[C@@H](O)[C@@H](C)[C@H](OC(C)=O)[C@@H]1C` [RIFAMPIN] was tested, and the MIC [1] was 0.12 mg/L (≈ 0.146 µM).
`CSCCC(NC(=O)NC(Cc1c[nH]c2ccccc12)C(=O)O)C(=O)NC(C(=O)N/C=C1\C[C@@H](O)[C@H](n2ccc(=O)[nH]c2=O)O1)C(C)N(C)C(=O)C(N)Cc1cccc(O)c1` (stereo partly drawn) [SANSANMYCIN A] showed an MIC [1] of 16 mg/L (≈ 18.5 µM) and an MIC (Pseudomonas aeruginosa) of 4 mg/L (≈ 4.63 µM).

Reference: ChEMBL document CHEMBL3351273, “NRPS substrate promiscuity leads to more potent antitubercular sansanmycin analogues” (2014)
